ChEMBL document CHEMBL5236592, “Induction of Ferroptosis in Glioblastoma and Ovarian Cancers by a New Pyrrole Tubulin Assembly Inhibitor” (J Med Chem, 2022)
Calls of active or inactive are those of the source. No cut-off for these calls is given here.

How the values were obtained:
[1] = tested on: Mus musculus; test: Upregulation of Nfe2l2 mRNA expression in tumor of BALB/C nu/nu mouse xenografted with human U-87 MG cells at 25 mg/kg, ip administered every 2 days for 40 days by qPCR analysis; assay type: functional, organism-based; details: time 40.0 day
In short: (§1)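 Female BALB/c nu/nu mice, 10 weeks old, 4 per group. Inoculated s.c. with 1 × 10^8 cells/mL of log-phase U-87 MG or SKOV-3 cells. Dosed i.p. with 100 μL at 25 mg/kg every 2 days; controls got 100 μL saline. Tumors harvested on day 40. RNA extracted from about 20 mg of tissue. qPCR panel of 69 genes, 40 cycles (94 °C 20 s, 60 °C 34 s). Analysed by 2–ΔΔCt; fold ≥1.5 taken as increased.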

[2] = tested on: Mus musculus; test: Upregulation of Akr1c3 mRNA expression in tumor of BALB/C nu/nu mouse xenografted with human U-87 MG cells at 25 mg/kg, ip administered every 2 days for 40 days by qPCR analysis; assay type: functional, organism-based; details: time 40.0 day
In short: (§2)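 Female BALB/c nu/nu mice bearing sc U-87 MG or SKOV-3 xenografts were dosed ip at 25 mg/kg (100 μL) every 2 days, or given saline, and tumors were taken at day 40. RNA was extracted from about 20 mg of tissue. qPCR ran 40 cycles (95 °C 15 min; 94 °C 20 s; 60 °C 34 s) on a 69-gene panel. Fold change was by 2^–ΔΔCt, with ≥1.5 counted as increased.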

[3] = tested on: Mus musculus; test: Upregulation of Hspb5 mRNA expression in tumor of BALB/C nu/nu mouse xenografted with human U-87 MG cells at 25 mg/kg, ip administered every 2 days for 40 days by qPCR analysis; assay type: functional, organism-based; details: time 40.0 day; in short: as §1
[4] = tested on: T-cell line; test: Cytotoxicity against human primary T-lymphocytes assessed as reduction in cell viability at 1 to 2.5 uM incubated for 48 to 72 hrs by Annexin V- APC/PI staining based flow cytometry analysis; assay type: toxicity; details: dose lower 1 µM, time lower 48 hrs, dose upper 2.5 µM, time upper 72 hrs
In short: (§3)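 T lymphocytes negatively selected from healthy-donor PBMCs isolated by density gradient. Cultured at 1.5 × 10^6/mL with 0.1, 1.0 or 2.5 μM compound, DMSO vehicle or untreated, for 48 or 72 h. Stained with annexin V-APC and propidium iodide; early and late apoptotic fractions counted by flow cytometry.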

[5] = tested on: Mus musculus; test: Upregulation of Gclc mRNA expression in tumor of BALB/C nu/nu mouse xenografted with human U-87 MG cells at 25 mg/kg, ip administered every 2 days for 40 days by qPCR analysis; assay type: functional, organism-based; details: time 40.0 day; in short: as §2
[6] = tested on: Mus musculus; test: Upregulation of Nrf2 mRNA expression in tumor of BALB/C nu/nu mouse xenografted with human SK-OV-3 cells at 25 mg/kg, ip administered every 2 days for 40 days by qPCR analysis; assay type: functional, organism-based; details: time 40.0 day; in short: as §1
[7] = tested on: U-87MG ATCC; test: Induction of ferroptosis-mediated antitumor activity against human U-87 MG cells xenografted in BALB/C nu/nu mouse assessed as reduction in GPX4 protein expression in tumor at 25 mg/kg, ip administered every 2 days for 40 days by immunofluoresence staining based assay; assay type: functional, organism-based; details: time 40.0 day
In short: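 Xenografts of U-87 MG or SKOV-3 (1 × 10^8 cells/mL, sc) in female BALB/c nu/nu mice, 4 per group. Treated ip at 25 mg/kg in 100 μL every 2 days versus saline, tumors collected at day 40. Paraffin sections (6 μm) were blocked at 37 °C for 30 min, then incubated with rabbit anti-GPX4 or anti-FTH1 and then Alexa Fluor 488 anti-rabbit, each for 45 min at 37 °C.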

[8] = tested on: Mus musculus; test: Upregulation of Gss mRNA expression in tumor of BALB/C nu/nu mouse xenografted with human SK-OV-3 cells at 25 mg/kg, ip administered every 2 days for 40 days by qPCR analysis; assay type: functional, organism-based; details: time 40.0 day; in short: as §1
[9] = tested on: Mus musculus; test: Upregulation of Gpx4 mRNA expression in tumor of BALB/C nu/nu mouse xenografted with human SK-OV-3 cells at 25 mg/kg, ip administered every 2 days for 40 days by qPCR analysis; assay type: functional, organism-based; details: time 40.0 day; in short: as §1
[10] = tested on: Mus musculus; test: Upregulation of Gls2 mRNA expression in tumor of BALB/C nu/nu mouse xenografted with human SK-OV-3 cells at 25 mg/kg, ip administered every 2 days for 40 days by qPCR analysis; assay type: functional, organism-based; details: time 40.0 day; in short: as §2
[11] = tested on: Mus musculus; test: Upregulation of Sqs mRNA expression in tumor of BALB/C nu/nu mouse xenografted with human SK-OV-3 cells at 25 mg/kg, ip administered every 2 days for 40 days by qPCR analysis; assay type: functional, organism-based; details: time 40.0 day; in short: as §1
[12] = tested on: Mus musculus; test: Upregulation of Ireb2 mRNA expression in tumor of BALB/C nu/nu mouse xenografted with human U-87 MG cells at 25 mg/kg, ip administered every 2 days for 40 days by qPCR analysis; assay type: functional, organism-based; details: time 40.0 day; in short: as §1
[13] = tested on: Mus musculus; test: Upregulation of Cbs mRNA expression in tumor of BALB/C nu/nu mouse xenografted with human SK-OV-3 cells at 25 mg/kg, ip administered every 2 days for 40 days by qPCR analysis; assay type: functional, organism-based; details: time 40.0 day; in short: as §2
[14] = tested on: Mus musculus; test: Upregulation of Ttc35 mRNA expression in tumor of BALB/C nu/nu mouse xenografted with human SK-OV-3 cells at 25 mg/kg, ip administered every 2 days for 40 days by qPCR analysis; assay type: functional, organism-based; details: time 40.0 day; in short: as §1
[15] = tested on: Mus musculus; test: Upregulation of Cbs mRNA expression in tumor of BALB/C nu/nu mouse xenografted with human U-87 MG cells at 25 mg/kg, ip administered every 2 days for 40 days by qPCR analysis; assay type: functional, organism-based; details: time 40.0 day; in short: as §2
[16] = tested on: Mus musculus; test: Upregulation of Nrf2 mRNA expression in tumor of BALB/C nu/nu mouse xenografted with human U-87 MG cells at 25 mg/kg, ip administered every 2 days for 40 days by qPCR analysis; assay type: functional, organism-based; details: time 40.0 day; in short: as §1
[17] = tested on: Mus musculus; test: Upregulation of Ptgs2 mRNA expression in tumor of BALB/C nu/nu mouse xenografted with human U-87 MG cells at 25 mg/kg, ip administered every 2 days for 40 days by qPCR analysis; assay type: functional, organism-based; details: time 40.0 day; in short: as §1
[18] = tested on: Mus musculus; test: Upregulation of Rpl8 mRNA expression in tumor of BALB/C nu/nu mouse xenografted with human SK-OV-3 cells at 25 mg/kg, ip administered every 2 days for 40 days by qPCR analysis; assay type: functional, organism-based; details: time 40.0 day; in short: as §1
[19] = tested on: Mus musculus; test: Upregulation of Chac1 mRNA expression in tumor of BALB/C nu/nu mouse xenografted with human SK-OV-3 cells at 25 mg/kg, ip administered every 2 days for 40 days by qPCR analysis; assay type: functional, organism-based; details: time 40.0 day; in short: as §2
[20] = tested on: Mus musculus; test: Upregulation of Gls2 mRNA expression in tumor of BALB/C nu/nu mouse xenografted with human U-87 MG cells at 25 mg/kg, ip administered every 2 days for 40 days by qPCR analysis; assay type: functional, organism-based; details: time 40.0 day; in short: as §1
[21] = tested on: Mus musculus; test: Upregulation of Gclm mRNA expression in tumor of BALB/C nu/nu mouse xenografted with human SK-OV-3 cells at 25 mg/kg, ip administered every 2 days for 40 days by qPCR analysis; assay type: functional, organism-based; details: time 40.0 day; in short: as §2
[22] = tested on: T-cell line; test: Cytotoxicity against human primary T-lymphocytes assessed as reduction in cell viability at 0.1 uM incubated for 48 to 72 hrs by Annexin V- APC/PI staining based flow cytometry analysis; assay type: toxicity; details: time 48-72 hrs; in short: as §3

## COc1cc(C(=O)c2cn(-c3ncccn3)cc2-c2ccco2)cc(OC)c1OC
[1]
  Activity: Active
[2]
  Activity: Active
[3]
  Activity: Active
[4]
  Activity: Toxic
[5]
  Activity: Active
[6]
  Activity: Active
[7]
  Activity: Active
[8]
  Activity: Active
[9]
  Activity: Active
[10]
  Activity: Active
[11]
  Activity: Active
[12]
  Activity: Active
[13]
  Activity: Active
[14]
  Activity: Active
[15]
  Activity: Active
[16]
  Activity: Active
[17]
  Activity: Active
[18]
  Activity: Active
[19]
  Activity: Active
[20]
  Activity: Active
[21]
  Activity: Active
[22]
  Activity: Non-Toxic
